Measured values taken from the array DNA melting data of Ke et al. (doi:10.1101/2024.01.08.574731).

How the values were obtained:
[1] = melting temperature; fluorescence melt of hairpins on a sequencing array, two-state fit, raised by 9.35 °C to match UV melts; settings: sodium 0.088 M
How it was run: (§1)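 Hairpins were imaged by Cy3 fluorescence on a sequenced MiSeq flow cell with annealed Cy3 and quencher oligos, in 50 mM Na-HEPES pH 8.0, 25 mM NaCl, in 2.5 °C steps up to 60 °C. Bootstrapped two-state fits of normalised signals gave melting temperature and folding enthalpy. Four replicates were combined by inverse variance, and fitted temperatures were raised by 9.35 °C to match UV melts.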

[2] = folding enthalpy; higher = less favourable; fluorescence melt of hairpins on a sequencing array, two-state fit; settings: sodium 0.088 M
How it was run: as §1

Sequence | Tm [1] [°C] | folding enthalpy [2] [kcal/mol]
GATCAAGTACTTGATC ((((((....)))))) | 51.9 | -45.2
GTTCTGGGAAACCGGAAC ((((.((....)).)))) | 50.9 | -41.5
GCGTAGAAATACGC (((((....))))) | 55.2 | -25.1
GCGGTCGACCGC ((((....)))) | 67.7 | -38.5
GCGTCGCGAAAGCGTAGC ((..(((....)))..)) | 58.6 | -20.8
GATCTCTAGTGAGATC ((((((....)))))) | 50.3 | -36.9
GATCTGTTGCCAGATC ((((((....)))))) | 50.5 | -36.9
GACGTGAAAACGTC (((((....))))) | 61.8 | -32.7
GCAACTCGAAAGAGGTGC (((.(((....))).))) | 65.5 | -40.6
GGGATTGGAAACAATTCC ((.((((....)))).)) | 46.5 | -34
GTATTTCCGAAAGGATAC (((..(((....)))))) | 26 | -11.8
GTGATTCGAAAGAACAC (((.(((....)))))) | 40.9 | -24.8
GGCCTTCCGAAAGGAGCC (((..(((....)))))) | 38.9 | -19.1
GATCTCGTTGGAGATC ((((((....)))))) | 54.2 | -42.3
GTATGGGGAAACCCATGC (.(((((....))))).) | 49 | -20.9
GCTCGCGAAAGCGTAGC ((((((....))).))) | 61.9 | -19
GCGGACGAAAGTCCACGC ((((((....)))..))) | 58.9 | -15.2
CGCCACGGAAACGTGCG (((.(((....)))))) | 54.4 | -24.7
CGTATCGGAAACGAAACG (((.(((....))).))) | 42.5 | -37.5
GAAGGTGGAAACACCTTC (((((((....))))))) | 64.6 | -37.7
GTTCGGAAACGAAC (((((....))))) | 56 | -25.9
GGTCACGGAAACGCGACC ((((.((....)).)))) | 54.4 | -50.2
CGGCCGGAAACGGTCCCG ((((((....)))..))) | 41 | -13.1
GCCGTGCGAAAGCAATGC ((..(((....)))..)) | 39.2 | -11.2

Sequence | Tm [1] [°C] | folding enthalpy [2] [kcal/mol]
GATCCATATGTGGATC ((((((....)))))) | 54.9 | -38.1
GTGGGCGAAAGCCGCCAC ((((((....)))..))) | 42.3 | -13.3
GATCCGACCACGGATC ((((((....)))))) | 61.3 | -36.9
GAACACGGAAACATGTTC (((((.(....).))))) | 35.1 | -28
GCACCAGGAAACTAGTGC ((((.((....)).)))) | 40.2 | -29.2
GATCAGGCTTCTGATC ((((((....)))))) | 50.3 | -37.1
GATCAGCTACCTGATC ((((((....)))))) | 48.9 | -40
GCGGTGACCCGC ((((....)))) | 55.3 | -23.1
ATCGGGAAACCGAT (((((....))))) | 50.2 | -24.1
GTATGAGGAAACCCATAC (((((.(....).))))) | 35.3 | -30.3
GCGACTGGAAACAGCCGC (((.(((....))).))) | 56.2 | -51.9
GATCTAGAATTAGATC ((((((....)))))) | 45.2 | -35
GGAAACTCGAAAGAGTCC (((..(((....)))))) | 33.8 | -14.3
GCCTTTCGAAAGAATGGC (((.(((....))).))) | 53 | -42.6
AACCAGAAATGGTT (((((....))))) | 40.2 | -14.8
GCTTCGCGAAAGCGCGGC ((..(((....)))..)) | 39.6 | -18.8
GCTGTCGGAAACAACAGC (((((.(....).))))) | 46 | -26.9
GCTAGACCGAAAGGTAGC (((..(((....)))))) | 44.1 | -19.2
GATCTGCGACCAGATC ((((((....)))))) | 46.6 | -35
GCCGACGGAAACACCGGC ((((..(....)..)))) | 43.9 | -20.4
GGACCACGAAAGTGTTCC (((.(((....))).))) | 49.4 | -24.8
GTGGGCGAAAGCCCCCAC ((((((....)))..))) | 38.7 | -7.28
GTGTACGAAAGTACAC ((((((....)))))) | 69.1 | -29.7
GGATGTACGAAAGTATCC (((..(((....)))))) | 37.9 | -20.2

Sequence | Tm [1] [°C] | folding enthalpy [2] [kcal/mol]
GAACTCGAAAGAGTTC ((((((....)))))) | 61.6 | -39.3
GGGCAACCGAAAGGTCCC (((..(((....)))))) | 44 | -16.3
GTAGGTGGAAACGTCTAC ((((..(....)..)))) | 28.8 | -16.8
GTATATCGAAAGATCTAC (((.(((....))).))) | 31.8 | -19.5
GCAAGCCGAAAGGCATGC (((.(((....))).))) | 64 | -24.9
GTACACCGAAAGGTATAC (((.(((....))).))) | 39.1 | -22.3
GCGTAGCGAAAGCAGCGC (((..((....))..))) | 65.4 | -16.6
GCGAGCAGTCGC ((((....)))) | 52.6 | -26.2
GGCGTGCCGAAAGGCGCC (((..(((....)))))) | 59.8 | -11.5
GAGGGACCGAAAGGTCTC (((..(((....)))))) | 38.3 | -11.6
GATCAGCAGCTGATC ((((((...)))))) | 48.8 | -48.4
GTCTAGGGAAACTTAGAC (((((.(....).))))) | 37.4 | -36.3
GCGGTCGAAAGACCCGC ((((((....))).))) | 66.8 | -24
GCCACGCGAAAGCATTGC ((.(.((....)).).)) | 28.7 | -11.6
GATAGCGAAAGCTCGATC ((((((....)))..))) | 24.8 | -10.1
GCAGCGCGAAAGCGTGGC ((..(((....)))..)) | 64.2 | -23.1
GCCAAGCGAAAGCCTCGC ((.(.((....)).).)) | 23.1 | -5.93
GAAAGCGGAAACGCCTTC (((.(((....))).))) | 34.1 | -18.4
GATCGTATACACGATC ((((((....)))))) | 53.9 | -38.4
GTGGCAGGAAACTGTCGC (.(.(((....))).).) | 45.7 | -27.3
GTACCGGGAAACCGGTGC (.(((((....))))).) | 57.1 | -19.1
GGCCAACGAAAGTTCGCC (((.(((....))).))) | 47 | -40.2
GTGATCTCGAAAGAGCAC (((..(((....)))))) | 45.5 | -25.7
GGACAAGGAAACTTGCCC ((.((((....)))).)) | 43 | -20.3

Sequence | Tm [1] [°C] | folding enthalpy [2] [kcal/mol]
GATCTCGGAGGAGATC ((((((....)))))) | 55.7 | -44.4
GTCTCCGAAAGGATGGAC ((((((....)))..))) | 35.2 | -17.6
GGCGTCGAAAGACCAGCC ((((((....)))..))) | 50.9 | -18.6
GATCACAACTGTGATC ((((((....)))))) | 58.9 | -37.4
GATCTATTTGTAGATC ((((((....)))))) | 45.2 | -35
GCGTCTGGAAACGGATGC ((.((.(....).)).)) | 44.4 | -35.5
GATCCGTCCCGGATC ((((((...)))))) | 61 | -39.4
GATCCACTTATGGATC ((((((....)))))) | 50.8 | -42.9
GGCGAACGAAAGTTGGCC (((.(((....))).))) | 59 | -42.5
GGGCTGCGAAAGCATCCC (((.(((....))).))) | 55.2 | -34.5
GATCGATGGTCGATC ((((((...)))))) | 50.6 | -29.4
CGGCCTCGGAAACGACCG (((..(((....)))))) | 34.5 | -18.7
GAGAAGCGAAAGCTCTC (((.(((....)))))) | 50.2 | -20.1
GCGAAGCCGAAAGGCCGC (((..(((....)))))) | 58.8 | -20.2
GCACTCGAAAGAGTATGC ((((((....)))..))) | 42.1 | -16.2
GAGACCGAAAGGTGCTC ((((((....))).))) | 46.9 | -21.4
GGCCACGGAAACGTGACC ((.((((....)))).)) | 54.1 | -37.9
GATCATCTTTATGATC ((((((....)))))) | 47.9 | -32.3
GATCGGTACTCCGATC ((((((....)))))) | 59.3 | -38.3
GTTTTCGAAAGAAACAAC ((((((....)))..))) | 26.6 | -11.7
GATCTTAATTAAGATC ((((((....)))))) | 44.7 | -32.1
